Data as given in ChEMBL document CHEMBL1152160, “Synthesis and bioevaluation of hybrid 4-aminoquinoline triazines as a new class of antimalarial agents” (Bioorg Med Chem Lett, 2008).
In brackets after ≈: the same amount, converted by molar mass.

What was measured:
[1] = system: Plasmodium falciparum; assay: Antimalarial activity after 72hrs against chloroquine-sensitive Plasmodium falciparum 3D7 infected erythrocytes; format: functional, organism-based; details: 3D7, 72 h
Method in brief: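 Serial dilutions in screening medium, seven concentrations (top 500 ng/mL, or 100 ng/mL for some compounds), duplicate wells. Added 2.5% haematocrit erythrocytes at 0.5% parasitaemia. Uninfected erythrocytes without drug as negative control, CQ as positive control. After 72 h, SYBR Green I in lysis buffer (20 mM tris pH 7.5, 5 mM EDTA, saponin, Triton X-100), 1 h room temperature, fluorescence read.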

[2] = Selectivity index, ratio of IC50 for african green monkey (Cercopithecus aethiops) Vero cells to IC50 for chloroquine-sensitive Plasmodium falciparum 3D7; format: toxicity, cell-based; details: read-out: Ratio IC50
Method in brief: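 Vero cells at 1 × 10⁴ cells/well were exposed to varying compound concentrations, highest 100 µg/mL, for 72 h. Viability was measured by MTT. Cytotoxic IC50 was taken from non-linear regression of dose–response curves and divided by the 3D7 IC50 to give the index.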

[3] = system: Plasmodium yoelii; assay: Antimalarial activity as reduced parasitaemia after 4 days against Plasmodium yoelii N67 infected Swiss mice (Mus musculus) at 50 mg/kg/day intraperitoneal dose; format: functional, N-67; parameters: scale not given: the % may be the effect or the level left
Method in brief: (§1)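 Swiss mice (22 ± 2 g), groups of five, inoculated day 0 with P. yoelii N-67-parasitized RBC. Dosed 50 mg/kg/day i.p. once daily, days 0–3, as aqueous suspension with a few drops of Tween 80 in 0.2 mL. Parasitaemia read from thin blood smears on days 4–6. Group mean gave % suppression versus untreated controls. CQ-treated mice as reference.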

[4] = system: Plasmodium yoelii; assay: Antimalarial activity as reduced parasitaemia after 6 days against Plasmodium yoelii N67 infected Swiss mice (Mus musculus) at 50 mg/kg/day intraperitoneal dose; format: functional, N-67; parameters: scale not given: the % may be the effect or the level left; method in brief: as §1
[5] = system: Mus musculus; assay: Toxicity to Plasmodium yoelii N-67 infected Swiss mice (Mus musculus) assessed as survival at 50 mg/kg/day, intraperitoneally after 28 days; format: organism-based; parameters: route intraperitoneal; details: in vivo, ip, 672 h
Method in brief: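 Swiss mice were infected on day 0 with parasitized RBC of CQ-resistant P. yoelii N-67. Groups of five were dosed intraperitoneally at 50 mg/kg/day, once daily on days 0–3. Compounds were given as aqueous suspensions with a few drops of Tween 80. Survival was followed for 28 days. CQ-treated mice served as reference controls.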

IC50 [1] [µg/mL] | Structure (SMILES) | selectivity ratio [2] | Activity [3] [%] | Activity [4] [%] | Activity [5]
0.159 (≈ 0.283 µM) | Fc1ccccc1Nc1nc(N2CCCCC2)nc(N2CCN(CCNc3ccnc4cc(Cl)ccc34)CC2)n1 | 14.9 |  |  | 
0.0178 (≈ 0.0328 µM) | Clc1ccc2c(NCCN3CCN(c4nc(Nc5ccccc5)nc(N5CCCCC5)n4)CC3)ccnc2c1 | 117 | 66.67 | 55.36 | 
0.0162 (≈ 0.0291 µM) | Clc1ccc2c(NCCN3CCN(c4nc(Nc5ccccc5)nc(NC5CCCCC5)n4)CC3)ccnc2c1 | 154 | 86.43 | 78.73 | 
0.0213 (≈ 0.039 µM) | Clc1ccc2c(NCCN3CCN(c4nc(Nc5ccccc5)nc(N5CCOCC5)n4)CC3)ccnc2c1 | 470 |  |  | 
0.0646 (≈ 0.102 µM) | Cc1ccc(Nc2nc(N3CCN(CCNc4ccnc5cc(Cl)ccc45)CC3)nc(N3CCN(c4ccccc4)CC3)n2)cc1 | 52.2 |  |  | 
0.0192 (≈ 0.0342 µM) | Cc1ccccc1Nc1nc(N2CCOCC2)nc(N2CCN(CCNc3ccnc4cc(Cl)ccc34)CC2)n1 | 377 |  |  | 
0.0435 (≈ 0.0776 µM) | Cc1ccc(Nc2nc(N3CCOCC3)nc(N3CCN(CCNc4ccnc5cc(Cl)ccc45)CC3)n2)cc1 | 512 |  |  | 
0.038 (≈ 0.0663 µM) | CCN1CCN(c2nc(Nc3ccccc3)nc(N3CCN(CCNc4ccnc5cc(Cl)ccc45)CC3)n2)CC1 | 41.8 |  |  | 
0.019 (≈ 0.0324 µM) | CCN1CCN(c2nc(Nc3ccc(C)cc3)nc(N3CCN(CCNc4ccnc5cc(Cl)ccc45)CC3)n2)CC1 | 41 |  |  | 

The remaining lines, values behind:

Structure (SMILES) | IC50 [1] [µg/mL] | selectivity ratio [2] | Activity [3] [%] | Activity [4] [%] | Activity [5]
Cc1ccccc1Nc1nc(NC2CCCCC2)nc(N2CCN(CCNc3ccnc4cc(Cl)ccc34)CC2)n1 | 0.194 (≈ 0.34 µM) | 29 |  |  | 
Fc1ccc(Nc2nc(NC3CCCCC3)nc(N3CCN(CCNc4ccnc5cc(Cl)ccc45)CC3)n2)cc1 | 0.00783 (≈ 0.0136 µM) | 262 | 74.81 | 71.75 | 
Cc1ccc(Nc2nc(NC3CCCCC3)nc(N3CCN(CCNc4ccnc5cc(Cl)ccc45)CC3)n2)cc1 | 0.256 (≈ 0.447 µM) | 115 |  |  | 
Clc1ccc2c(NCCN3CCN(c4nc(NC5CCCCC5)nc(N5CCCCC5)n4)CC3)ccnc2c1 | 0.00443 (≈ 0.00805 µM) | 481 | 99.9 | 99.11 | Toxic
Cc1ccc(Nc2nc(Nc3ccc(C)cc3)nc(N3CCN(CCNc4ccnc5cc(Cl)ccc45)CC3)n2)cc1 | 0.0383 (≈ 0.0659 µM) | 155 |  |  | 
Fc1ccc(Nc2nc(N3CCCCC3)nc(N3CCN(CCNc4ccnc5cc(Cl)ccc45)CC3)n2)cc1 | 0.00715 (≈ 0.0127 µM) | 329 | 99.9 | 96.51 | 
Cc1ccccc1Nc1nc(Nc2ccccc2C)nc(N2CCN(CCNc3ccnc4cc(Cl)ccc34)CC2)n1 | 0.186 (≈ 0.32 µM) | 75.3 |  |  | 
Clc1ccc2c(NCCN3CCN(c4nc(Nc5ccccc5)nc(Nc5ccccc5)n4)CC3)ccnc2c1 | 0.0756 (≈ 0.137 µM) | 27.8 |  |  | 
Clc1ccc2c(NCCN3CCN(c4nc(N5CCCCC5)nc(N5CCCCC5)n4)CC3)ccnc2c1 | 0.0444 (≈ 0.0828 µM) | 53.2 |  |  | 
O=CN1CCN(c2nc(N3CCOCC3)nc(N3CCN(CCNc4ccnc5cc(Cl)ccc45)CC3)n2)CC1 | 0.0105 (≈ 0.0185 µM) | 4110 |  |  | 
CCN(CC)CCCC(C)Nc1ccnc2cc(Cl)ccc12 (stereo unspecified) [CHLOROQUINE] |  |  | 99.9 | 94.26 | 
